Target: T1, Dual specificity protein phosphatase 22 (Homo sapiens, UniProt Q9NRW4)
T1 sequence (Q9NRW4 whole entry): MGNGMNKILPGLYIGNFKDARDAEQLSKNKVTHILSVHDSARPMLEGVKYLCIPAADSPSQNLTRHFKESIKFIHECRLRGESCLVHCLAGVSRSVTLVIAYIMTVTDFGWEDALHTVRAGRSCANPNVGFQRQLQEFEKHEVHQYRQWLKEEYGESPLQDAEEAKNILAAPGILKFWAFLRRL
Assay: Inhibition of GST-tagged human recombinant JSP1
How it was run: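 Fluorescence kinetic phosphatase assay: 30 nM purified recombinant GST-fused human JSP-1 in 50 mM Bis-Tris pH 6.5, 1 mM EDTA, 1 mM DTT, with 10 µM OMFP as substrate. Hydrolysis followed continuously at excitation 485/emission 535 nm for 3 min; initial rate taken from the linear region of the kinetic curve.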

Q: O=C(NC1CCCC1)C1CCCN(C(=O)Nc2ccc3nc(-c4ccco4)c(-c4ccco4)nc3c2)C1 (stereo not drawn) was tested. Which IC50 did it give?
A: The IC50 was 3.02 µM.

Q: How did the IC50 turn out when CCCCNC(=O)C1CCCN(C(=O)Nc2ccc3nc(-c4ccco4)c(-c4ccco4)nc3c2)C1 (stereo not drawn) was run?
A: Its IC50 is 2.79 µM.

Q: How did the IC50 turn out when CCCCN(CC)C(=O)C1CCCN(C(=O)Nc2ccc3nc(-c4ccco4)c(-c4ccco4)nc3c2)C1 (stereo not drawn) was run?
A: Its IC50 is 2.35 µM.

Q: For COc1nc2ccc(NC(=O)N3CCCC(C(=O)N4CCCCC4)C3)cc2nc1OC (stereo not drawn), which IC50 is on record?
A: The IC50 was greater than 100 µM.

Q: How did the IC50 turn out when CCN(CC)C(=O)C1CCCN(C(=O)Nc2ccc3nc(-c4ccc(C)cc4)c(-c4ccc(C)cc4)nc3c2)C1 (stereo not drawn) was run?
A: Its IC50 is greater than 40 µM.

Q: How did the IC50 turn out when CCNC(=O)C1CCCN(C(=O)Nc2ccc3nc(-c4ccco4)c(-c4ccco4)nc3c2)C1 (stereo not drawn) was run?
A: The IC50 was greater than 40 µM.

Q: How did the IC50 turn out when O=C(Nc1ccc2nc(-c3ccc(Br)cc3)c(-c3ccc(Br)cc3)nc2c1)N1CCCC(C(=O)N2CCCC2)C1 (stereo not drawn) was run?
A: The IC50 was greater than 40 µM.

Q: Cc1ccc(-c2nc3ccc(NC(=O)N4CCCC(C(=O)NC5CCCC5)C4)cc3nc2-c2ccc(C)cc2)cc1 (stereo not drawn) was tested. Which IC50 did it give?
A: Its IC50 is greater than 40 µM.

Q: For CN(C)C(=O)C1CCCN(C(=O)Nc2ccc3nc(-c4ccco4)c(-c4ccco4)nc3c2)C1 (stereo not drawn), which IC50 is on record?
A: Its IC50 is greater than 40 µM.

Q: How did the IC50 turn out when CC(C)NC(=O)C1CCCN(C(=O)Nc2ccc3nc(-c4ccco4)c(-c4ccco4)nc3c2)C1 (stereo not drawn) was run?
A: The IC50 was greater than 40 µM.

Q: Which IC50 does the source give for CCN(CC)C(=O)C1CCCN(C(=O)Nc2ccc3nc(-c4ccc(F)cc4)c(-c4ccc(F)cc4)nc3c2)C1 (stereo not drawn) here?
A: The IC50 was greater than 40 µM.

Q: CCCN(CCC)C(=O)C1CCCN(C(=O)Nc2ccc3nc(-c4ccco4)c(-c4ccco4)nc3c2)C1 (stereo not drawn) was tested. Which IC50 did it give?
A: Its IC50 is 2.5 µM.

Q: For CCCCN(C)C(=O)C1CCCN(C(=O)Nc2ccc3nc(-c4ccco4)c(-c4ccco4)nc3c2)C1 (stereo not drawn), which IC50 is on record?
A: Its IC50 is 5.55 µM.

Q: For CC(C)(C)NC(=O)C1CCCN(C(=O)Nc2ccc3nc(-c4ccco4)c(-c4ccco4)nc3c2)C1 (stereo not drawn), which IC50 is on record?
A: Its IC50 is 8.05 µM.

Q: With CC(C)CNC(=O)C1CCCN(C(=O)Nc2ccc3nc(-c4ccco4)c(-c4ccco4)nc3c2)C1 (stereo not drawn) as the compound, how does the IC50 read?
A: The IC50 was 8.36 µM.

Q: O=C(NC1CCCCC1)C1CCCN(C(=O)Nc2ccc3nc(-c4ccco4)c(-c4ccco4)nc3c2)C1 (stereo not drawn) was tested. Which IC50 did it give?
A: The IC50 was 2.25 µM.

Q: With CCN(CC)C(=O)C1CCCN(C(=O)Nc2ccc3nc(-c4ccc(Br)cc4)c(-c4ccc(Br)cc4)nc3c2)C1 (stereo not drawn) as the compound, how does the IC50 read?
A: Its IC50 is greater than 40 µM.

Q: For CCN(CC)C(=O)C1CCCN(C(=O)Nc2ccc3nc(-c4ccco4)c(-c4ccco4)nc3c2)C1 (stereo not drawn), which IC50 is on record?
A: Its IC50 is 12 µM.

Q: COc1nc2ccc(NC(=O)N3CCCC(C(=O)NC4CCCCC4)C3)cc2nc1OC (stereo not drawn) was tested. Which IC50 did it give?
A: The IC50 was greater than 100 µM.

Q: With O=C(Nc1ccc2nc(-c3ccco3)c(-c3ccco3)nc2c1)N1CCCC(C(=O)N2CCCCC2)C1 (stereo not drawn) as the compound, how does the IC50 read?
A: Its IC50 is 8.39 µM.

Q: Which IC50 does the source give for CCN(CC)C(=O)C1CCCN(C(=O)Nc2ccc3nc(-c4ccccc4)c(-c4ccccc4)nc3c2)C1 (stereo not drawn) here?
A: Its IC50 is greater than 40 µM.

Q: For O=C(Nc1ccc2nc(-c3ccccc3)c(-c3ccccc3)nc2c1)N1CCCC(C(=O)N2CCCCC2)C1 (stereo not drawn), which IC50 is on record?
A: The IC50 was greater than 40 µM.

Q: With O=C(NC1CCCCC1)C1CCCN(C(=O)Nc2ccc3nc(-c4ccc(F)cc4)c(-c4ccc(F)cc4)nc3c2)C1 (stereo not drawn) as the compound, how does the IC50 read?
A: Its IC50 is greater than 40 µM.
